Test results from ChEMBL document CHEMBL2176974, “A bactericidal guanidinomethyl biaryl that alters the dynamics of bacterial FtsZ polymerization” (J Med Chem, 2012).
Changes are numbered by the printed parent chain. ≈ marks a conversion by molar mass, not a printed value. Calls of active or inactive are those of the source. The rule behind the calls is not given here.

Tests used:
[1] = test system: Streptococcus agalactiae; assay: Antimicrobial activity against Streptococcus agalactiae Strep B ATCC 12386 incubated for 24 hrs by broth microdilution method; format: functional; conditions: Strep B ATCC 12386, 24 h
How it was run: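 CLSI broth microdilution. Log-phase bacteria at 10⁵ CFU/mL were exposed to 2-fold serial dilutions (64 to 0.016 μg/mL) in cation-adjusted Mueller-Hinton broth, 5% defibrinated sheep blood added for Streptococcus. Incubated aerobically 24 h at 37 °C. Growth read as OD600; MIC taken as the lowest concentration giving 90% growth inhibition.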

[2] = biological target: T1, Cell division protein FtsZ (Escherichia coli K-12) (UniProt P0A9A6); assay: Binding affinity to Escherichia coli FtsZ at 40 uM by fluorescence anisotropy BoGTPgammaS competition assay
T1 sequence (whole entry): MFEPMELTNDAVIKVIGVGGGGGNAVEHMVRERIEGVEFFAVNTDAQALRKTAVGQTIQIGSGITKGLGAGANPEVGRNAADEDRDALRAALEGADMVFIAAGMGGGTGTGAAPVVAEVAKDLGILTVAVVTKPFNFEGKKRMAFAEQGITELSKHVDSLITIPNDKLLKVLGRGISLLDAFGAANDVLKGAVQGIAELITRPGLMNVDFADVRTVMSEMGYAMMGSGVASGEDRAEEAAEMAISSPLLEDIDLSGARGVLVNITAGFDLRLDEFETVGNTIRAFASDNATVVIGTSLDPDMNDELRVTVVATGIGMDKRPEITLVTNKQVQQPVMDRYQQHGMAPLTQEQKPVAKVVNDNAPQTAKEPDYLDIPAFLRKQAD
How it was run: (§1)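 Competition with fluorescent BoGTPγS. BoGTPγS (1 μM final) was mixed with 5 μM FtsZ and compound or unlabeled GTP at 0–40 μM. Buffer was 50 mM Tris·HCl pH 7.4, 50 mM KCl, 2 mM magnesium acetate. After 5 min at 25 °C, anisotropy was read at excitation 488 nm and emission 510 nm, in triplicate and averaged.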

[3] = test system: T2, Cell division protein FtsZ (Staphylococcus aureus), P0A031 [E185A]; assay: Binding affinity to Staphylococcus aureus FtsZ E185A mutant self-polymerization at 10 ug/mL by microtiter plate-based light scattering assay
T2 sequence (whole entry): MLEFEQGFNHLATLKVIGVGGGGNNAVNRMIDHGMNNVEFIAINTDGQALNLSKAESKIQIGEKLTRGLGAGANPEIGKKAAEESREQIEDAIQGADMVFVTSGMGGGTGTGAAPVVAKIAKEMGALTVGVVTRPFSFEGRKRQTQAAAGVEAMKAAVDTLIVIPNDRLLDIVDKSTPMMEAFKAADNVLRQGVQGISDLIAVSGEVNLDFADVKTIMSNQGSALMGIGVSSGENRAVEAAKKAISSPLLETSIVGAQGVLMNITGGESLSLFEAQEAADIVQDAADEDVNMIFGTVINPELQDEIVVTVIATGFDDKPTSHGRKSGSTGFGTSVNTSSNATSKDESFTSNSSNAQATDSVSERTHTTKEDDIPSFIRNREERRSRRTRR

[4] = test system: Staphylococcus aureus; assay: Potency index, ratio of erythromycin to compound bactericidal effect in methicillin-sensitive Staphylococcus aureus 8325-4 at 8 times MIC by time kill study; format: functional
[5] = test system: Staphylococcus aureus; assay: Bactericidal activity against methicillin-sensitive Staphylococcus aureus 8325-4 at 8 times MIC measured 2 hrs post dose for 24 hrs assessed as log reduction in bacterial CFU by time kill study; format: functional
How it was run: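 Exponentially growing S. aureus 8325-4 was diluted in CAMH broth to 10⁵–10⁶ CFU/mL. […] Samples taken at 2, 4 and 6 h were pelleted or diluted, then plated on TSA. Colonies were counted after 24 h at 37 °C. Points are the mean of two independent measurements.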

[6] = biological target: Cell division protein FtsZ (Staphylococcus aureus, UniProt P0A031, I228R); assay: Binding affinity to Staphylococcus aureus FtsZ I228R mutant expressed in Escherichia coli BL21 (DE3) at 25 degC by fluorescence anisotropy assay
How it was run: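 Purified SaFtsZ mutant protein (0–25 μM) mixed with 5 μM compound in 50 mM Tris·HCl pH 7.4, 50 mM KCl, 2 mM magnesium acetate. After 5 min at 25 °C, steady-state fluorescence anisotropy read at excitation 245 / emission 318 nm, G-factor corrected, triplicate. Kd from nonlinear least-squares fit.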

[7] = test system: Staphylococcus aureus; assay: Potency index, ratio of vancomycin to compound bactericidal effect in methicillin-sensitive Staphylococcus aureus 8325-4 at 8 times MIC by time kill study; format: functional
[8] = test system: Enterococcus faecalis; assay: microbe, parasite or virus in culture; format: functional; conditions: ATCC 51575, 24 h
[9] = biological target: T3, Cell division protein FtsZ (Escherichia coli K-12, UniProt P0A9A6); assay: Binding affinity to Escherichia coli FtsZ at 25 degC by fluorescence anisotropy assay; conditions: read-out: Kd
T3 sequence (P0A9A6 whole entry): T1 sequence (whole entry)

[10] = biological target: T1, Cell division protein FtsZ (Escherichia coli K-12); assay: Stimulation of Escherichia coli FtsZ assembly at 20 ug/mL by transmission electron microscopy
How it was run: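 EcFtsZ was polymerized with 20 μg/mL compound (10 μM protein, 1 mM GTP, 10 mM CaCl₂, Tris/KCl/Mg acetate buffer pH 7.4). The reaction was diluted 1:10 in polymerization buffer at room temperature and applied to glow-discharged Formvar/carbon copper grids. Grids were negatively stained 1 min with 1% phosphotungstic acid and imaged by TEM at 80 kV.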

[11] = test system: Enterococcus faecalis; assay: Binding affinity to Enterococcus faecalis FtsZ at 40 um by fluorescence anisotropy BoGTPgammaS competition assay; how it was run: as §1
[12] = Selectivity index, ratio of Kd for Enterococcus faecalis FtsZ to Kd for Escherichia coli FtsZ
How it was run: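 Buffer was 50 mM Tris·HCl pH 7.4, 50 mM KCl, 2 mM magnesium acetate. Kd came from nonlinear least-squares fits, and the index is the ratio of the two Kd values.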

[13] = test system: T4, Cell division protein FtsZ (Staphylococcus aureus), P0A031 [I228R]; assay: Binding affinity to Staphylococcus aureus FtsZ I228R mutant self-polymerization at 10 ug/mL by microtiter plate-based light scattering assay
T4 sequence (whole entry): T2 sequence (whole entry) with A185E, I228R

Question: For `CC(C)(C)c1ccc(-c2cccc(CNC(=N)N)c2)cc1`, which MIC [1] is on record?
Answer: 16 mg/L (≈ 56.9 µM)

Question: What about the Activity [2] of the same compound?
Answer: inactive

Question: And the Activity [3]?
Answer: inactive

Question: What about the Ratio [4] of the same compound?
Answer: >1000

Question: And the FC [5]?
Answer: 3

Question: And the Kd [6]?
Answer: 32.9 µM

Question: And the Ratio [7]?
Answer: 100

Question: And the MIC [8]?
Answer: 4 mg/L (≈ 14.2 µM)

Question: And the Kd [9]?
Answer: 3.8 µM

Question: And the Activity [10]?
Answer: Active

Question: What about the Activity [11] of the same compound?
Answer: inactive

Question: And the Ratio [12]?
Answer: 6

Question: What about the Activity [13] of the same compound?
Answer: Active
